Screening data (PubChem)
This is a sample that favours compounds with a hit; in the whole collection about 4.8% have one here.
T cruzi repl = inhibitors of intracellular T. cruzi growth, primary screen, luminescence, NIH3T3 host cells; T. cruzi beta-gal in NIH3T3, 90 h; inhibition, % (concentration not given with the values); 300,000 compounds, 1.4% hits; AID 1885, 2009;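 active means mean inhibition across valid replicates above about 55%, limit read from the data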;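 further: signal also drops with host cell toxicity which is not excluded here; higher percent means less beta-gal luminescence so fewer parasites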
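System: Mouse NIH/3T3 fibroblasts infected with β-gal-expressing T. cruzi Tulahuen C4 | Quantity: NIH/3T3 cells, 5,000 per well | Reagent: 5000 reporter trypomastigotes per well | Dosing: Compound pinned at 50 nL/well, DMSO | Schedule: 3 h host attachment, then at least 90 h co-culture | Detection: GalScreen luminescence, 60 min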
HSF1 inh = HSF1 inhibitors in luciferase reporter cells, primary screen, cell-based, NIH3T3, luminescence | AID 2098, 2009 | 300,000 compounds, 0.77% hits | NIH3T3-HGL HSE-luciferase, MG132-induced, luminescence 8 h; stronger effect = lower value | activity change, negative = inhibition, % at 7.5 µM (by protocol);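 active means more than half of replicate wells show activity change below -50%, luminescence cut by over half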;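 further: luciferase reports HSF-1 transcriptional activity via heat shock element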
Jurkat NFkB inh = inhibitors of induced NF-kB luciferase reporter, primary screen, TCR NF-kB activation inhibitor project, cell-based, luminescence, uHTS; 330,000 compounds, 0.53% hits; inhibition, % at 4 µM; Jurkat, PMA/ionomycin-induced NF-kB luciferase reporter; in the data active means inhibition above about 50%
GPR7 antagonist = GPR7 receptor antagonists, primary screen, cell-based, fluorescence, single concentration | Neuropeptides B/W receptor type 1 (Homo sapiens), P48145 | inhibition, % at 4.4 µM | AID 1861, 2009 | 290,000 compounds, 1.1% hits | GPR7-expressing cells, fluorescence antagonist assay; in the data active means inhibition above about 16%, passing the limit was not always enough;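 further: cells stimulated with the agonist NPW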
Target sequence (P48145 whole entry, looked up): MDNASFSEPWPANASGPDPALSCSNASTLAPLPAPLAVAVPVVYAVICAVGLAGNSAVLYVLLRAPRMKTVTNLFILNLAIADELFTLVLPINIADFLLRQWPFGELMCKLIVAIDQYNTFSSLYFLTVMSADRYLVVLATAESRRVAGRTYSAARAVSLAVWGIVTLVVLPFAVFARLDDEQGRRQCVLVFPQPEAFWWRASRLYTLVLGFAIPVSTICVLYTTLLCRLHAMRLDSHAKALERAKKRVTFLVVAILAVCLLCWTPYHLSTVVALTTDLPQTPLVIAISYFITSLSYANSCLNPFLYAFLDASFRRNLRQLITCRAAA
HSF-1 act = HSF-1 activators, primary screen, NIH3T3-HGL cells, MG132 stress, luminescence, single point; NIH3T3-HGL HSF-1 luciferase reporter, 8 h; 100% = twice DMSO control signal; activation, % at 9 µM; 300,000 compounds, 1.7% hits;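 active means mean replicate activation of at least 50% with a set share of replicates each reaching 50%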
697 NFkB inh = inhibitors of PMA/ionomycin-induced NF-kB reporter, 697 cells, primary screen, B-cell NF-kB inhibitor project, cell-based, luminescence, uHTS; AID 435022, 2010; inhibition, % at 4 µM; 330,000 compounds, 0.33% hits; 697 B-cell NF-kB luciferase reporter, 16 h; in the data active means inhibition above about 35%
Jurkat NFkB conf = PMA/ionomycin-induced NF-kB reporter inhibitors, Jurkat retest, confirmation, T-cell NF-kB inhibitor project, cell-based, luminescence, single concentration | shares compounds with Jurkat NFkB inh | Jurkat NF-kB luciferase, 16 h | AID 435020, 2010 | 2,700 compounds, 27% hits | inhibition, % at 4 µM;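 active means inhibition reaching about 45% at 4 µM in either replicate, limit read from the data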
A number is an active result; i = inactive; nt = not tested or not shown.

SMILES	T cruzi repl	HSF1 inh	Jurkat NFkB inh	GPR7 antagonist	HSF-1 act	697 NFkB inh	Jurkat NFkB conf
Cn1c(=O)oc2cc(S(=O)(=O)N3CCCc4ccccc43)ccc21	i	i	55	i	i	i	i
S=C(c1ccc(-c2ccc(Br)cc2)o1)N1CCCCC1	i	i	i	i	62.4	i	i
N/C(=C\C(=O)c1cc(Cl)ccc1O)C(Cl)(Cl)Cl	i	i	64	i	209	i	i
Cc1ccc(C(=O)Nc2cccc(C(=O)O)c2)cc1	i	-72	73	i	i	i	60
Cc1cc(NC(=O)CSc2nnc3c(C)cc4c(C)ccc(C)c4n23)no1	i	i	59	i	i	i	i
COc1ccc(C(=O)Nc2cccc(C(=O)N/N=C/c3ccc(OC)cc3OC)c2)cc1	i	i	57	i	i	i	i
c1ccc(-c2cnnn2-c2ccccc2)cc1	i	i	i	i	i	i	nt
COc1cc(CNCc2ccccn2)ccc1OCc1ccc(Cl)cc1Cl	i	i	i	i	i	i	nt
COc1cc(C2c3cc4c(cc3C(OC3OC5COC(c6cccs6)OC5C(O)C3O)C3COC(=O)C23)OCO4)cc(OC)c1O (stereo not given)	i	i	80	i	i	i	94
COCCn1c(SCc2ccc(C)cc2)nc2c1c(=O)[nH]c(=O)n2C	i	i	i	nt	i	i	nt
CCC(=O)c1ccc(OCC(=O)NCC2COc3ccccc3O2)cc1 (stereo not given)	nt	nt	i	nt	nt	i	nt
COC(=O)c1ccccc1NC(=O)CSc1nc(-c2ccco2)cc(C(F)(F)F)n1	nt	nt	56	i	nt	i	i
CC1C(=O)C(C)C(c2ccc3c(c2)OCO3)NC1c1ccc2c(c1)OCO2 (stereo not given)	i	i	i	i	i	i	nt
COc1cccc(/C=N/Nc2ncnc3c2ncn3Cc2ccccc2)c1O	i	i	63	i	i	i	67
O=C(CSc1nc(-c2ccco2)cc(C(F)(F)F)n1)Nc1ccc2c(c1)CCC2	i	i	61	i	i	i	i
Cc1cc(NC(=O)CSc2nnc(N)s2)c([N+](=O)[O-])cc1C	i	i	i	i	i	i	nt
COc1ccc([C@H]2CC(=O)C=C(c3cc(C)ccc3OC)C2)cc1	nt	nt	57.5	nt	nt	i	i
COc1ccccc1/C=C/C(=O)OC(C)CN1CCCCC1 (stereo not given)	i	i	i	i	i	i	nt
O=C(O)c1ccc(N/N=C/c2ccc3nccnc3c2)cc1	i	-81	60	i	i	i	i
Cc1ccccc1NC(=O)c1onc2c1CCCC2	i	i	i	i	i	i	nt
COc1ccccc1/C=C/C(=O)c1ccc(Cl)cc1	i	i	i	i	i	i	nt
COc1ccc(C2Nc3ccccc3C(=O)N2c2ccccc2)cc1Cn1cc([N+](=O)[O-])cn1 (stereo not given)	i	i	i	i	i	i	nt
O=C(COc1cccc2cccnc12)N/N=C/c1ccccc1O	i	i	i	i	i	i	nt
CC(Oc1ccc(Cl)cc1Cl)c1nc(-c2ccc(NC(=O)c3ccncc3)cc2)no1 (stereo not given)	55	i	51	i	i	i	57
COc1ccc(OC)c2sc(N(CCCN(C)C)C(=O)c3ccc(S(=O)(=O)N4CCc5ccccc5C4)cc3)nc12	59.5	-68.6	93.5	nt	i	i	i
SMILES	T cruzi repl	HSF1 inh	Jurkat NFkB inh	GPR7 antagonist	HSF-1 act	697 NFkB inh	Jurkat NFkB conf
CC1CCCC(N2CCN(C(=O)c3ccccc3F)CC2)C1 (stereo not given)	i	i	i	i	i	i	nt
O=C(O)C1CC=CCC1C(=O)Nc1ccc(F)c(F)c1 (stereo not given)	i	i	i	i	i	i	nt
CC(C)(C)N1C(=O)Cc2c1nc(N)c1c(N)nc(N3CCCCC3CO)c(C#N)c21 (stereo not given)	i	i	56	i	68	i	i
CCN(CC)S(=O)(=O)c1ccc(N/N=C/c2cc(OC)c(OC)cc2OC)nc1	i	i	i	i	i	i	nt
CCOC(=O)CC(=O)CSc1nc2ccc(C)cc2cc1C#N	nt	nt	i	i	nt	i	nt
O=Cc1cc2ccccc2nc1SCc1ccc(Cl)c(Cl)c1	i	i	57	i	i	i	i
CN(C(=O)c1ccc(COc2ccccc2Br)o1)c1ccccc1	i	i	i	i	i	i	nt
COc1ccc(-c2cc(C(=O)N3CCN(c4ccccc4)CC3)c3ccccc3n2)cc1	i	i	60	i	i	i	i
O=C(NCCCNC(=O)c1ccc(F)cc1)c1ccc(F)cc1	i	i	i	i	i	i	nt
COc1ccc(-c2nnc(SCC(=O)/C(C#N)=C(\C)N)o2)cc1	i	i	i	i	81	i	i
CCN(CC)c1ccc(/C=N/N(c2ccccc2)c2ccccc2)c(O)c1	i	i	i	i	i	i	nt
Fc1ccc(-c2cn3cc(C(F)(F)F)cc(Cl)c3n2)cc1	i	i	i	i	83	i	i
Cc1ccccc1-c1nc(CS(=O)(=O)CC(=O)N2CCCCC2)c(C)o1	i	i	i	i	i	i	nt
CCc1ccccc1NC(=O)C/C(C)=N/NC(=O)COc1ccccc1C	i	i	i	i	i	i	nt
COc1ccccc1C(=O)NCCC(=O)N1CCN(c2ccccc2O)CC1	i	i	i	nt	i	i	nt
COc1ccccc1NC(=O)c1oc2ccccc2c1NC(=O)c1cc(OC)c(OC)c(OC)c1	i	i	64	i	i	i	i
COc1ccccc1NC(=O)C(=O)N(c1cccnc1)C(C(=O)NC(C)(C)C)c1ccccc1F (stereo not given)	i	i	i	i	i	i	nt
CC(C)CN(C(=O)CCC1CCCCC1)c1c(N)n(CC(C)C)c(=O)[nH]c1=O	nt	nt	i	nt	nt	i	nt
COc1ccc(Cl)cc1NC(=O)C1Cc2cc(S(=O)(=O)N3CCCC3)ccc2N1C(C)=O (stereo not given)	i	i	i	i	i	i	nt
CCOC(=O)c1c(NC(=O)/C=C\C(=O)O)sc(C)c1-c1ccccc1	i	i	i	i	i	i	nt
CCOC(=O)C1=C(C)OC2(O)c3ccccc3C(=O)C12O (stereo not given)	i	i	i	i	i	i	nt
COc1cc(C)ccc1OCC(=O)OCC(=O)c1[nH]c(C)c(C(C)=O)c1C	nt	nt	i	nt	nt	i	nt
COc1cc(C(=O)NNC(=O)C2CC2)cc(OC)c1OC	i	i	i	i	i	i	nt
CC1CCCC(NC(=O)COC(=O)COc2ccc(C#N)cc2)C1C (stereo not given)	nt	nt	i	nt	nt	i	nt
